Data published in paper PMC11212574 (Emerging Microbes & Infections, 2024).

What was measured:
Format in all cases: cell-based
[1] = system: Hsp27 nuclear translocation / hnRNP A1 cytosol translocation; experiment: Nuclear/cytosol fraction assay upon EV-A71 infection; details: 0, 2, 4, 8 µM for 2 h, then EV-A71 MOI 10 for 6 h, RD cells (Fig 1C)
Outline: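 RD cells were pretreated 2 h with the test compound (0–8 µM), then infected with EV-A71 at MOI 10 for 6 h. Cells were PBS-washed, scraped and pelleted. Cytoplasmic extract was taken on ice as the supernatant after 16,000 xg for 5 min. Nuclear extract was the supernatant after 16,000 xg for 10 min at 4°C. Both were analysed by western blot, with Lamin B1 as nuclear and GAPDH as cytosolic control.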

Hsp27 phosphorylation = experiment: Western blot of Hsp27 phosphorylation; details: SB203580 0.25-8 µM for 2 h, then EV-A71 MOI 10 for 6 h, RD cells (Fig 1A)
Outline: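 RD cells were pre-treated 2 h with test peptide or small-molecule test compound (0–8 µM), then infected with EV-A71 at MOI 10 for 6 h. Cells were lysed in NP-40 buffer, assayed by Bradford, and 20 μg protein was run on 12% SDS-PAGE/PVDF. Blots were probed with phospho-Ser15/78/82 Hsp27 antibodies and HRP secondaries (1 h) and read by chemiluminescence. Loading controls were GAPDH for the compound and β-actin for peptides; peptide blots were quantified by densitometry.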

EV-A71 [2] = experiment: Viral RNA by RT-qPCR; details: HEK 293T cells, 8 μM SB203580 2 h before EV-A71 infection for 9 h (Fig 6C)
[3] = system: Hsp27/hnRNP A1 relocalization; details: for redistribution of Hsp27 and hnRNP A1 in EV-A71-infected RD cells: peptide 25 μM for 2 h, then EV-A71 MOI 40 for 6 h (Fig 7C-E, S7C-E)
Outline: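 RD cells on coverslips were pretreated 2 h with the test compound, then infected with EV-A71 at MOI 40 for 6 h. Cells were fixed in 4% paraformaldehyde for 20 min, permeabilised in 0.5% Triton X-100 for 15 min and blocked in 5% BSA for 2 h. They were stained with anti-Hsp27/anti-hnRNP A1 and Alexa Fluor 488/594 secondaries, with DAPI or Hoechst nuclei, and imaged by confocal. M1 coefficient gave overlap with nuclear stain.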

RD cells = experiment: CCK-8 assay; details: peptide treatment for 2 days, CCK-8 (Fig S7B)
Outline: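 RD cells were seeded at 1 × 10^4/well and held 1 day at 5% CO2. They were then exposed to the test peptide for 2 days. CCK-8 reagent was added with medium and incubated 1 h at 37°C, and OD was read at 450 nm.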

EV-A71 VP1 = EV-A71 VP1 protein level by western blot with densitometry; details: RD cells, peptide for 2 h, EV-A71 MOI 1 for 9 h (Fig S8E)
Outline: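 RD cells were pretreated 2 h with the test peptide, then infected with EV-A71 (SHZH98 strain). Lysis was in NP-40 buffer, with protein measured by Bradford assay. 20 μg protein was run on 12% SDS-PAGE and transferred to PVDF. HRP secondary antibodies were applied for 1 h, with chemiluminescent detection. VP1 bands were quantified by densitometry against the respective untreated control.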

EV-A71 [4] = experiment: Virus titration; details: RD cells, peptide 25 μM for 2 h, EV-A71 MOI 0.1 for 24 h (Fig S8G)
Outline: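 RD cells were pretreated 2 h with the test peptide, then infected with EV-A71. Supernatants were serially diluted 10-fold and added in quintuplicate to RD cells seeded 24 h earlier. TCID50 was calculated by the Kärber method after 120 h of infection.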

C[S+]([O-])c1ccc(-c2nc(-c3ccncc3)c(-c3ccc(F)cc3)[nH]2)cc1 (stereo not drawn) [SB203580]
cytosol translocation of hnRNP A1 (nuclear/cytosol fraction) [1]: inhibited the cytosol translocation of hnRNP A1 in a dose-dependent manner | nuclear translocation of Hsp27 (nuclear/cytosol fraction) [1]: suppress the nuclear translocation of Hsp27 in a dose-dependent manner | Hsp27 phosphorylation level at Ser15 and Ser82 (Hsp27 phosphorylation): slightly decreased | effect on viral RNA level in Hsp27 S78A- and Hsp27 S78D-expressing cells (EV-A71 [2]): no obvious effects | nuclear Hsp27 level upon EV-A71 infection ([3]; 2 µM for 2 h, then EV-A71 MOI 40 for 6 h, RD cells (Fig 1B)): markedly reduced nuclear Hsp27 level | nuclear relocation of Hsp27 upon EV-A71 infection ([3]; 4 µM for 2 h, then EV-A71 MOI 40 for 6 h, RD cells (Fig 1B)): further blocked to an invisible level

RKKRRQRRR-YSREANQPKPSPKRESGEE [NC]
CC50 (in words) (RD cells): high CC50 | effect on VP1 level (in words) (EV-A71 VP1): no effect | redistribution of Hsp27 and hnRNP A1 in EV-A71-infected RD cells [3]: did not affect

RKKRRQRRR-AYSRAAAAQLSS [S78-3A]
CC50 (in words) (RD cells): high CC50 | effect on viral titre (in words) (EV-A71 [4]): only mildly decreased | redistribution of Hsp27 and hnRNP A1 in EV-A71-infected RD cells [3]: partially suppressed
